Key:
[1] = tested on: Human immunodeficiency virus 1; assay: Antiviral activity against Human immunodeficiency virus 1 HXB2 expressing wild type protease infected in human MT4 cells after 5 days by MTT assay; format: functional, organism-based; conditions: Human immunodeficiency virus 1, HXB2, MT4, 120 h
[2] = tested on: Human immunodeficiency virus 1; assay: Antiviral activity against Human immunodeficiency virus 1 HXB2 expressing protease M9 mutant infected in human MT4 cells after 5 days by MTT assay; format: functional, organism-based; conditions: Human immunodeficiency virus 1, HXB2, MT4, 120 h
[3] = tested on: Human immunodeficiency virus 1; assay: Antiviral activity against Human immunodeficiency virus 1 HXB2 expressing protease M10 mutant infected in human MT4 cells after 5 days by MTT assay; format: functional, organism-based; conditions: Human immunodeficiency virus 1, HXB2, MT4, 120 h
[4] = tested on: Human immunodeficiency virus 1; assay: Antiviral activity against Human immunodeficiency virus 1 HXB2 expressing protease M8 mutant infected in human MT4 cells after 5 days by MTT assay; format: functional, organism-based; conditions: Human immunodeficiency virus 1, HXB2, MT4, 120 h
[5] = Inhibition of Human immunodeficiency virus protease M9 mutant expressed in Escherichia coli using ArgGlu(EDANS)SerGlnAsnTyrProIleValGlnLys(DABCYL)Arg as substrate preincubated with compound for 0.5 to 1 min measured by fluorometric analysis at pH 6.5
[6] = Inhibition of Human immunodeficiency virus protease M10 mutant expressed in Escherichia coli using ArgGlu(EDANS)SerGlnAsnTyrProIleValGlnLys(DABCYL)Arg as substrate preincubated with compound for 0.5 to 1 min measured by fluorometric analysis at pH 6.5
[7] = Inhibition of wild type Human immunodeficiency virus protease expressed in Escherichia coli using ArgGlu(EDANS)SerGlnAsnTyrProIleValGlnLys(DABCYL)Arg as substrate preincubated with compound for 0.5 to 1 min measured by fluorometric analysis at pH 6.5
[8] = Inhibition of Human immunodeficiency virus protease M8 mutant expressed in Escherichia coli using ArgGlu(EDANS)SerGlnAsnTyrProIleValGlnLys(DABCYL)Arg as substrate preincubated with compound for 0.5 to 1 min measured by fluorometric analysis at pH 6.5
[9] = tested on: Human immunodeficiency virus 1; assay: Antiviral activity against Human immunodeficiency virus 1 HXB2 expressing protease M3 mutant infected in human MT4 cells after 5 days by MTT assay; format: functional, organism-based; conditions: Human immunodeficiency virus 1, HXB2, MT4, 120 h
Summary of the method: (§1)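 MT-4 cells (AIDS Research and Reference Reagent Program) exposed to 50% tissue culture infective doses (TCID₅₀) of virus with various concentrations of test compound for 5 days. MTT solution then added and absorbance measured. Mutant strains carry 10–17 resistance mutations with phenotypic resistance to marketed PIs; all include I84V except M7. IC₅₀ reported.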

[10] = tested on: Human immunodeficiency virus 1; assay: Antiviral activity against Human immunodeficiency virus 1 HXB2 expressing protease M6 mutant infected in human MT4 cells after 5 days by MTT assay; format: functional, organism-based; conditions: Human immunodeficiency virus 1, HXB2, MT4, 120 h; summary of the method: as §1
[11] = tested on: Human immunodeficiency virus 1; assay: Antiviral activity against Human immunodeficiency virus 1 HXB2 expressing protease M5 mutant infected in human MT4 cells after 5 days by MTT assay; format: functional, organism-based; conditions: Human immunodeficiency virus 1, HXB2, MT4, 120 h; summary of the method: as §1
[12] = tested on: Human immunodeficiency virus 1; assay: Antiviral activity against Human immunodeficiency virus 1 HXB2 expressing protease M4 mutant infected in human MT4 cells after 5 days by MTT assay; format: functional, organism-based; conditions: Human immunodeficiency virus 1, HXB2, MT4, 120 h; summary of the method: as §1

SMILES	IC50 [1]	IC50 [2]	IC50 [3]	IC50 [4]	Ki [5]	Ki [6]	Ki [7]	Ki [8]	IC50 [9]	IC50 [10]	IC50 [11]	IC50 [12]
CCN(C=C1C(=O)Nc2ccc(S(=O)(=O)N(CC(C)C)C[C@@H](O)[C@H](Cc3ccccc3)NC(=O)O[C@H]3CO[C@H]4OCC[C@H]43)cc21)CC (mixture of isomers)	38 nM	21 nM	41 nM	40 nM	< 0.3 nM	< 1 nM	< 0.1 nM	–	–	–	–	–
CCNC=C1C(=O)Nc2ccc(S(=O)(=O)N(CC(C)C)C[C@@H](O)[C@H](Cc3ccccc3)NC(=O)O[C@H]3CO[C@H]4OCC[C@H]43)cc21 (mixture of isomers)	28 nM	27 nM	80 nM	35 nM	< 0.3 nM	< 1 nM	< 0.1 nM	–	–	–	–	–
CC(C)CN(C[C@@H](O)[C@H](Cc1ccccc1)NC(=O)O[C@H]1CO[C@H]2OCC[C@H]21)S(=O)(=O)c1ccc2c(c1)CC(=O)N2	82 nM	110 nM	930 nM	150 nM	0.95 nM	14 nM	< 0.1 nM	0.53 nM	–	–	–	–
CNC=C1C(=O)Nc2ccc(S(=O)(=O)N(CC(C)C)C[C@@H](O)[C@H](Cc3ccccc3)NC(=O)O[C@H]3CO[C@H]4OCC[C@H]43)cc21 (mixture of isomers)	60 nM	50 nM	93 nM	–	< 0.3 nM	< 1 nM	< 0.1 nM	0.11 nM	51 nM	–	–	–
CC(C)CN(C[C@@H](O)[C@H](Cc1ccccc1)NC(=O)O[C@H]1CO[C@H]2OCC[C@H]21)S(=O)(=O)c1ccc2c(c1)C(=CNCc1nc3ccccc3[nH]1)C(=O)N2 (mixture of isomers)	> 400 nM	–	–	–	< 0.3 nM	< 1 nM	< 0.1 nM	–	–	–	–	–
CC(C)CN(C[C@@H](O)[C@H](Cc1ccccc1)NC(=O)O[C@H]1CO[C@H]2OCC[C@H]21)S(=O)(=O)c1ccc2c(c1)C(=CNCCN(C)C)C(=O)N2 (mixture of isomers)	> 400 nM	–	–	–	< 0.3 nM	1.7 nM	< 0.1 nM	0.57 nM	–	–	–	–
CC(C)CN(C[C@@H](O)[C@H](Cc1ccccc1)NC(=O)O[C@H]1CO[C@H]2OCC[C@H]21)S(=O)(=O)c1ccc2c(c1)C(=CNCCNc1ccccc1)C(=O)N2 (mixture of isomers)	> 80 nM	80 nM	120 nM	160 nM	< 0.3 nM	3 nM	< 0.1 nM	0.39 nM	–	–	–	–
Cc1nc(CNC=C2C(=O)Nc3ccc(S(=O)(=O)N(CC(C)C)C[C@@H](O)[C@H](Cc4ccccc4)NC(=O)O[C@H]4CO[C@H]5OCC[C@H]54)cc32)cs1 (mixture of isomers)	45 nM	30 nM	29 nM	40 nM	< 0.3 nM	< 1 nM	< 0.1 nM	–	–	–	–	–
CC(C)CN(C[C@@H](O)[C@H](Cc1ccccc1)NC(=O)O[C@H]1CO[C@H]2OCC[C@H]21)S(=O)(=O)c1ccc2c(c1)C(=CNC(C)C)C(=O)N2 (mixture of isomers)	15 nM	19 nM	60 nM	30 nM	< 0.3 nM	< 1 nM	< 0.1 nM	0.11 nM	–	–	–	–
CC(C)CN(C[C@@H](O)[C@H](Cc1ccccc1)NC(=O)O[C@H]1CO[C@H]2OCC[C@H]21)S(=O)(=O)c1ccc2c(c1)C(=CNCC1CCCCC1)C(=O)N2 (mixture of isomers)	9.7 nM	9 nM	40 nM	27 nM	< 0.3 nM	< 1 nM	< 0.1 nM	0.16 nM	21 nM	25 nM	18 nM	30 nM
CC(C)CN(C[C@@H](O)[C@H](Cc1ccccc1)NC(=O)O[C@H]1CO[C@H]2OCC[C@H]21)S(=O)(=O)c1ccc2c(c1)C(=CNCc1ccc3ccccc3n1)C(=O)N2 (mixture of isomers)	35 nM	23 nM	27 nM	34 nM	< 0.3 nM	< 1 nM	0.1 nM	< 0.1 nM	21 nM	25 nM	–	40 nM
COCCNC=C1C(=O)Nc2ccc(S(=O)(=O)N(CC(C)C)C[C@@H](O)[C@H](Cc3ccccc3)NC(=O)O[C@H]3CO[C@H]4OCC[C@H]43)cc21 (mixture of isomers)	70 nM	42 nM	48 nM	–	< 0.3 nM	1.2 nM	0.11 nM	< 0.1 nM	–	–	–	–
CC(C)CN(C[C@@H](O)[C@H](Cc1ccccc1)NC(=O)O[C@H]1CO[C@H]2OCC[C@H]21)S(=O)(=O)c1ccc2c(c1)C(=CNCCO)C(=O)N2 (mixture of isomers)	> 400 nM	800 nM	400 nM	–	< 0.3 nM	< 1 nM	< 0.1 nM	0.11 nM	–	–	–	–
CCCNC=C1C(=O)Nc2ccc(S(=O)(=O)N(CC(C)C)C[C@@H](O)[C@H](Cc3ccccc3)NC(=O)O[C@H]3CO[C@H]4OCC[C@H]43)cc21 (mixture of isomers)	30 nM	40 nM	120 nM	–	< 0.3 nM	< 1 nM	0.12 nM	< 0.1 nM	40 nM	–	–	–
CC(C)CN(C[C@@H](O)[C@H](Cc1ccccc1)NC(=O)O[C@H]1CO[C@H]2OCC[C@H]21)S(=O)(=O)c1ccc2c(c1)C(=CNC(C)(C)C)C(=O)N2 (mixture of isomers)	9 nM	25 nM	200 nM	35 nM	0.72 nM	14 nM	< 0.1 nM	0.35 nM	–	–	–	–
CC(C)CN(C[C@@H](O)[C@H](Cc1ccccc1)NC(=O)O[C@H]1CO[C@H]2OCC[C@H]21)S(=O)(=O)c1ccc2c(c1)C(=CN(C)C)C(=O)N2 (mixture of isomers)	93 nM	65 nM	70 nM	90 nM	< 0.3 nM	< 1 nM	< 0.1 nM	–	–	–	–	–
CC(C)CN(C[C@@H](O)[C@H](Cc1ccccc1)NC(=O)O[C@H]1CO[C@H]2OCC[C@H]21)S(=O)(=O)c1ccc2c(c1)C(=CN)C(=O)N2 (mixture of isomers)	300 nM	200 nM	180 nM	200 nM	< 0.3 nM	3 nM	< 0.1 nM	–	–	–	–	–
CC(C)CN(C[C@@H](O)[C@H](Cc1ccccc1)NC(=O)O[C@H]1CO[C@H]2OCC[C@H]21)S(=O)(=O)c1ccc2c(c1)C(=CNC1CC1)C(=O)N2 (mixture of isomers)	24 nM	25 nM	300 nM	32 nM	< 0.3 nM	2.1 nM	< 0.1 nM	0.12 nM	–	–	–	–
CC(C)CN(C[C@@H](O)[C@H](Cc1ccccc1)NC(=O)O[C@H]1CO[C@H]2OCC[C@H]21)S(=O)(=O)c1ccc2c(c1)C(=CNCCc1ccccc1)C(=O)N2 (mixture of isomers)	22 nM	28 nM	110 nM	61 nM	< 0.3 nM	1.3 nM	< 0.1 nM	0.17 nM	–	–	–	–
CC(C)CN(C[C@@H](O)[C@H](Cc1ccccc1)NC(=O)O[C@H]1CO[C@H]2OCC[C@H]21)S(=O)(=O)c1ccc2c(c1)C(=CNc1ccccc1)C(=O)N2	13 nM	100 nM	> 400 nM	110 nM	1.2 nM	13 nM	< 0.1 nM	0.46 nM	–	–	–	–
CC(C)CN(C[C@@H](O)[C@H](Cc1ccccc1)NC(=O)O[C@H]1CO[C@H]2OCC[C@H]21)S(=O)(=O)c1ccc2c(c1)C(=CNCc1ccncc1)C(=O)N2 (mixture of isomers)	300 nM	220 nM	110 nM	270 nM	< 0.3 nM	< 1 nM	< 0.1 nM	–	–	–	–	–
